In ChEMBL document CHEMBL3046864, “Synthesis and antifungal activity of a series of N-substituted [2-(2,4-dichlorophenyl)-3-(1,2,4-triazol-1-yl)]propylamines” (J Agric Food Chem, 2007):
Converted amounts (≈) assume the structure as drawn. The source made the active and inactive calls. No cut-off for these calls is given here.

How the values were obtained:
Fusarium graminearum = test: Fungicidal activity against Fusarium graminearum assessed as inhibition of radial growth; type: functional, organism-based
Method in brief: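 The Fusarium isolate came from the IPV collection and was kept on PDA. Radial growth was measured on PDA plates at 100–0.1 mg L-1. Percentage inhibition was taken from the mean difference between treated and control cultures. EC50 came from a probit plot of percentage inhibition against dose.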

Botrytis cinerea = test: Fungicidal activity against Botryotinia fuckeliana assessed as inhibition of radial growth; type: functional, organism-based
Method in brief: (§1)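 Strains from the IPV collection were maintained on potato dextrose agar. Radial growth on PDA was measured at 100–0.1 mg L-1. % inhibition was taken from the mean difference between treated and control cultures relative to control. % inhibition was plotted on a probit scale against dose to give EC50.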

Oculimacula yallundae = test: Fungicidal activity against Oculimacula yallundae assessed as inhibition of radial growth; type: functional, organism-based; method in brief: as §1
Ustilago maydis = test: Fungicidal activity against Ustilago maydis ATCC 14826 assessed as inhibition of fungal cell count; type: functional, organism-based; details: Mycosarcoma maydis
Method in brief: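 U. maydis ATCC 14826 broth cultures were grown in Coursen and Sisler broth with compound. Growth was estimated by sporidial cell count at the end of treatment and expressed as % inhibition versus the untreated control.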

Pyrenophora teres = test: Fungicidal activity against Pyrenophora teres assessed as inhibition of radial growth; type: functional, organism-based; method in brief: as §1
Cercospora beticola = test: Fungicidal activity against Cercospora beticola assessed as inhibition of radial growth; type: functional, organism-based; method in brief: as §1
Puccinia recondita = test: Antifungal activity against Puccinia recondita infected 125 ug/mL compound […] assessed as inhibition of wheat brown rust disease measured after 10 days post fungal inoculation; type: functional
Blumeria graminis = test: Antifungal activity against Blumeria graminis f. sp. tritici infected in 125 ug/mL […] assessed as inhibition of wheat powdery mildew disease measured after 10 days post fungal inoculation; type: functional
Phytophthora infestans = test: Antifungal activity against Phytophthora infestans infected 125 ug/mL compound pre-treated six-leaves stage tomato plant seedlings assessed as inhibition of disease measured after 7 days post fungal inoculation; type: functional
Method in brief: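 Preventive application before inoculation. Tomato plants were sprayed with a P. infestans zoosporangia suspension (5 × 10^4 mL-1). Plants were held 24 h at 20 ± 1 °C and 100% RH, then moved to a greenhouse at 23 ± 1 °C and 70 ± 10% RH. Diseased leaf area was scored 7 days after inoculation against nontreated plants to give percentage disease inhibition.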

[1] = molecular target: T1, Lanosterol 14-alpha demethylase (Mycosarcoma maydis) (UniProt P49602); test: Inhibition of 14alpha-demethylase in Ustilago maydis ATCC 14826 assessed as increase in 14-methyl sterols levels at 0.01 to 100 mg/L measured after 18 hr post compound treatment
T1 sequence (whole entry): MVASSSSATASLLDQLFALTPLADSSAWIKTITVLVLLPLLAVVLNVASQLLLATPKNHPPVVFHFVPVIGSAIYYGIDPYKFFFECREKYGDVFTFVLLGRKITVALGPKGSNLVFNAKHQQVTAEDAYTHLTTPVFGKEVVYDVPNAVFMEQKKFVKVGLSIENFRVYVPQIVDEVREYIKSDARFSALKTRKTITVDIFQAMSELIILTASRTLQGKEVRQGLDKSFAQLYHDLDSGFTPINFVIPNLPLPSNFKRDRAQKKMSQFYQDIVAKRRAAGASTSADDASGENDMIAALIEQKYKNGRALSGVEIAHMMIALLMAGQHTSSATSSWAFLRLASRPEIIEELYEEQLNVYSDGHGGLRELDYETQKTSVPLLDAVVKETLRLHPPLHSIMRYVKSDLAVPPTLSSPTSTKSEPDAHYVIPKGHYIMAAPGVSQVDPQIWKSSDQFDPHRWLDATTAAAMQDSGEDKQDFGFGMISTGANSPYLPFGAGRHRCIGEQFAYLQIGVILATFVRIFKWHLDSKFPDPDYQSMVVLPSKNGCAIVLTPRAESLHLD
Method in brief: (§2)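 U. maydis was grown in Coursen and Sisler broth with compound at 0.01–100 mg L-1 for 18 h. Sporidia were harvested by centrifugation, spiked with dihydrocholesterol as a known-amount standard, and saponified in 20% KOH in 60% ethanol for 1 h at 90 °C. The unsaponifiable fraction, including squalene and 14-methyl sterols, was analysed by capillary GC-FID and GC-MS.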

[2] = molecular target: T2, Squalene monooxygenase (Mycosarcoma maydis) (UniProt A0A0D1C8X8); test: Inhibition of squalene epoxidase in Ustilago maydis ATCC 14826 assessed as effect on squalene level at 0.01 to 100 mg/L measured after 18 hr post compound treatment; method in brief: as §2
T2 sequence (whole entry): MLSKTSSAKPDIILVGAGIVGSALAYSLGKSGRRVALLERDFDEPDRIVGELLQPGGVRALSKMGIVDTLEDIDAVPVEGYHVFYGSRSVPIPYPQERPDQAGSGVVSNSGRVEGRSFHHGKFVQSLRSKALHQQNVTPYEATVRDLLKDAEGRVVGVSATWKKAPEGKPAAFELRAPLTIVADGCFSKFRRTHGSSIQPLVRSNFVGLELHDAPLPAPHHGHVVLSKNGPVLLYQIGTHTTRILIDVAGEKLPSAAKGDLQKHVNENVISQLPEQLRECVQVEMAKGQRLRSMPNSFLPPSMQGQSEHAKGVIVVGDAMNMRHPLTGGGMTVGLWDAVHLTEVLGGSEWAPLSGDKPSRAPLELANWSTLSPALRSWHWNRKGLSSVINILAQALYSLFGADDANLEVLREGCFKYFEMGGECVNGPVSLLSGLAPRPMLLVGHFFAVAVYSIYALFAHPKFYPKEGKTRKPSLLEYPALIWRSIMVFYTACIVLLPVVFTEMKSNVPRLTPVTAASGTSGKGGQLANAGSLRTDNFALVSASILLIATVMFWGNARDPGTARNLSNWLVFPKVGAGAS

Row | SMILES | EC50 (Fusarium graminearum) [µg/mL] | EC50 (Botrytis cinerea) [µg/mL] | EC50 (Oculimacula yallundae) [µg/mL] | EC50 (Ustilago maydis) [µg/mL] | EC50 (Pyrenophora teres) [µg/mL] | EC50 (Cercospora beticola) [µg/mL] | inhibition (INH) (Puccinia recondita) [%] | inhibition (INH) (Blumeria graminis) [%] | inhibition (INH) (Phytophthora infestans) [%] | inhibition [1] | inhibition [2]
1 | C=CCN(CC(Cn1cncn1)c1ccc(Cl)cc1Cl)C1CC1 (centres undefined) | 55 (≈ 157 µM) | 4.4 (≈ 12.5 µM) | 0.8 (≈ 2.28 µM) | 0.01 (≈ 0.0285 µM) | 3.2 (≈ 9.11 µM) | 0.2 (≈ 0.569 µM) |  |  |  |  | 
2 | FC(F)C(F)(F)OCC(Cn1cncn1)c1ccc(Cl)cc1Cl (centres undefined) [TETRACONAZOLE] |  | 0.04 (≈ 0.107 µM) |  |  |  |  | 100 | 100 | 0 |  | 
3 | C/C=C/C(=O)NCC(Cn1cncn1)c1ccc(Cl)cc1Cl (centres undefined) | > 100 | > 100 | > 100 | 20.7 (≈ 61 µM) | > 100 | 60.5 (≈ 178 µM) |  |  |  |  | 
4 | CC(=O)NCC(Cn1cncn1)c1ccc(Cl)cc1Cl (centres undefined) | > 100 | > 100 | > 100 | 60 (≈ 192 µM) | > 100 | > 100 |  |  |  |  | 
5 | Clc1ccc(C(CN(Cc2ccccc2)Cc2ccccc2)Cn2cncn2)c(Cl)c1 (centres undefined) | > 100 | 6 (≈ 13.3 µM) | 17 (≈ 37.7 µM) | 0.09 (≈ 0.199 µM) | 1.9 (≈ 4.21 µM) | 4 (≈ 8.86 µM) |  |  |  |  | 
6 | C=CCN(CC=C)CC(Cn1cncn1)c1ccc(Cl)cc1Cl (centres undefined) | > 100 | 10 (≈ 28.5 µM) | 3.6 (≈ 10.2 µM) | 0.22 (≈ 0.626 µM) | 6.5 (≈ 18.5 µM) | 2.6 (≈ 7.4 µM) | 25 | 30 | 0 | Active | inactive
7 | Clc1ccc(C(CNCc2ccccc2)Cn2cncn2)c(Cl)c1 (centres undefined) | > 100 | > 100 | 23.4 (≈ 64.8 µM) | 11.3 (≈ 31.3 µM) | 30.3 (≈ 83.9 µM) | 2.7 (≈ 7.47 µM) |  |  |  |  | 
8 | C#CCNCC(Cn1cncn1)c1ccc(Cl)cc1Cl (centres undefined) | > 100 | 38 (≈ 123 µM) | 11 (≈ 35.6 µM) | 1.3 (≈ 4.2 µM) | 38 (≈ 123 µM) | 4 (≈ 12.9 µM) |  |  |  |  | 
9 | CN(C)CC(Cn1cncn1)c1ccc(Cl)cc1Cl (centres undefined) | > 100 | 75 (≈ 251 µM) | 6.5 (≈ 21.7 µM) | 2.5 (≈ 8.36 µM) | 42 (≈ 140 µM) | 8 (≈ 26.7 µM) |  |  |  |  | 
10 | Clc1ccc(C(CN(C/C=C/c2ccccc2)C/C=C/c2ccccc2)Cn2cncn2)c(Cl)c1 (centres undefined) | > 100 | > 100 | > 100 | 0.65 (≈ 1.29 µM) | 6 (≈ 11.9 µM) | 12.5 (≈ 24.8 µM) |  |  |  |  | 
11 | CC(C)(C)c1ccc(CN(Cc2ccc(C(C)(C)C)cc2)CC(Cn2cncn2)c2ccc(Cl)cc2Cl)cc1 (centres undefined) | > 100 | > 100 | > 100 | 9 (≈ 16 µM) | > 100 | 7 (≈ 12.4 µM) |  |  |  |  | 
12 | O=C(NCC(Cn1cncn1)c1ccc(Cl)cc1Cl)c1ccccc1 (centres undefined) | > 100 | 100 (≈ 266 µM) | 80.3 (≈ 214 µM) | 1.9 (≈ 5.06 µM) | 11.5 (≈ 30.6 µM) | 2.5 (≈ 6.66 µM) |  |  |  |  | 
13 | Clc1ccc(C(CNC/C=C/c2ccccc2)Cn2cncn2)c(Cl)c1 (centres undefined) | 26 (≈ 67.1 µM) | 42 (≈ 108 µM) | 7.5 (≈ 19.4 µM) | 1.4 (≈ 3.61 µM) | 12 (≈ 31 µM) | 2.4 (≈ 6.2 µM) | 20 | 25 | 0 |  | 
14 | C#CCN(CC#C)CC(Cn1cncn1)c1ccc(Cl)cc1Cl (centres undefined) | 9 (≈ 25.9 µM) | 4.9 (≈ 14.1 µM) | 2.8 (≈ 8.06 µM) | 0.14 (≈ 0.403 µM) | 2.1 (≈ 6.05 µM) | 1.1 (≈ 3.17 µM) | 15 | 35 | 0 |  | 
15 | C=CCNCC(Cn1cncn1)c1ccc(Cl)cc1Cl (centres undefined) | > 100 | > 100 | 91.3 (≈ 293 µM) | 19.9 (≈ 63.9 µM) | > 100 | 31.7 (≈ 102 µM) |  |  |  |  | 
16 | NCC(Cn1cncn1)c1ccc(Cl)cc1Cl (centres undefined) | > 100 | > 100 | > 100 | 70.3 (≈ 259 µM) | > 100 | > 100 |  |  |  |  | 
17 | Clc1ccc(C(CN(C2CC2)C2CC2)Cn2cncn2)c(Cl)c1 (centres undefined) | 55 (≈ 157 µM) | 7.5 (≈ 21.4 µM) | 1.2 (≈ 3.42 µM) | 0.02 (≈ 0.0569 µM) | 5.5 (≈ 15.7 µM) | 0.4 (≈ 1.14 µM) | 10 | 60 | 0 |  | 
